# Assay outcomes deposited in PubChem BioAssay by several laboratories.
# Most compounds without a hit are left out; they make up all but 9.6% or so of the library.
# Lmaj promast = Leishmania major promastigote growth inhibition; Leishmania major promastigotes, resazurin fluorescence viability; inhibition, % at 10 µM; 9% of 200,000 active; AID 1063; in the data active means inhibition above about 50%;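 further: promastigotes grown with compound for 44 hours at 28 °C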
# HCT116 bCat-KO = beta-catenin-lacking colon tumor cell growth suppression; HCT116 beta-catenin knockout viability, CellTiter-Glo, 60 h; stronger effect = lower value; viability, % at 10 µM; 1.5% of 140,000 active; AID 818;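 active means viability at or under a set limit, the compound median less 4 SD, cut at about 6% in these data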
# PMI activator = activators of human phosphomannose isomerase; P34949; purified human PMI, coupled resazurin fluorescence, 20 min; stronger effect = higher value; 1 = vehicle control, 0 substrate-free wells; activation factor at 20 µM; 0.005% of 190,000 active;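 active means activation factor of 2 or more at 20 µM, relative to plate controls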
# Target sequence (P34949 whole entry, looked up): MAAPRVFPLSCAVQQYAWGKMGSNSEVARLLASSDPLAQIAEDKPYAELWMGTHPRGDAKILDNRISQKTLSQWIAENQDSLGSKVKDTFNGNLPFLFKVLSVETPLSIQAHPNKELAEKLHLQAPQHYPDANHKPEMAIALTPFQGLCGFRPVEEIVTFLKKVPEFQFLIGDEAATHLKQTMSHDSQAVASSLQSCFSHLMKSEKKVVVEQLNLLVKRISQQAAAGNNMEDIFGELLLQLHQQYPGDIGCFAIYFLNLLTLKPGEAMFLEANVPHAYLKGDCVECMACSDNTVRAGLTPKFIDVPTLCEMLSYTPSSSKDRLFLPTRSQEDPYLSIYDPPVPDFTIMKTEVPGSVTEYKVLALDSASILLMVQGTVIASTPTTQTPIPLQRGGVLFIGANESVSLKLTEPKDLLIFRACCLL
# PMI act satM6P = PMI (human) activation, high substrate; 0.34% of 190,000 active; AID 1216; coupled PMI enzyme assay, resazurin fluorescence, 20 min; stronger effect = higher value; 1 = untreated enzyme, 0 = substrate-free blank; P34949; activation factor at 20 µM;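 active means activation factor of 2 or more at 20 µM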
#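 Test system: Human PMI in coupled enzyme assay | Input: 15 ng/mL PMI | Medium: HEPES-buffered pH 7.4 with magnesium and detergent | Compound: One concentration, 20 µM, in 1% DMSO | Incubation: Enzyme reaction with compound 20 min at room temperature | Detection: Diaphorase-driven resazurin-to-resorufin fluorescence, excitation 544, emission 590 nm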
# PTEN del growth = PTEN-deleted cell growth suppression; viability, % at 10 µM; 1.2% of 140,000 active; HCT116 PTEN-null viability, CellTiter-Glo, 60 h; stronger effect = lower value;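 active means viability at or below a set limit, 4 SD under the median of all tested compounds, cut at about 3.7% in these data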;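 further: PTEN knockout HCT116 line with beta catenin targeted HCT116 as companion control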
# A number is an active result; 0 = inactive; - = not tested or not shown.
SMILES,Lmaj promast,HCT116 bCat-KO,PMI activator,PMI act satM6P,PTEN del growth
Cn1c(=O)c2c(nc(N3CCNCC3)n2Cc2cccc3ccccc23)n(C)c1=O,0,0,0,0,0
Cc1ccc(Nc2nc(N3CCOCC3)c3ccccc3n2)cc1,88,0,0,0,0
CC1(CC(=O)N/N=C/c2cc(Br)c(O)cc2O)OCCO1,90.9,0,0,0,0
O=C(CN(c1ccccc1)S(=O)(=O)c1ccccc1)NCCSCc1ccco1,68,0,0,0,0
O=C(C1=C[C@H](C2CCCCC2)C[C@H](OCc2ccc(CO)cc2)O1)N1CCN(Cc2ccc3c(c2)OCO3)CC1,68,-,0,0,-
CC1CCCCN1C(=O)Cn1cc(/C=C2/C(=O)Nc3ccccc32)c2ccccc21 (stereo not drawn),0,0,0,0,0
CC1C(=O)N(c2ccc(S(=O)(=O)N(C)C)cc2)C1(/C=C/c1ccccc1)C(=O)NC1CCCC1 (stereo not drawn),54,0,0,0,0
N=c1c2c(-c3ccccc3)c(-c3ccccc3)n(Cc3ccco3)c2ncn1Cc1ccco1,100,1.5,0,0,1.4
CCOc1ccc(C(=O)Nc2cccc(-c3nc4ccccc4[nH]3)c2C)cc1[N+](=O)[O-],50.9,0,0,0,0
CC1CCN(C(=O)CN(c2ccc(Cl)c(C(F)(F)F)c2)S(C)(=O)=O)CC1,69,0,0,0,0
CCOC(=O)CC(NC(=O)Cc1ccc(F)cc1)c1ccccc1Cl (stereo not drawn),0,0,0,0,0
COc1ccc(NC2=C3CC(C)CC=C3N(c3ccc(OC)cc3)C2=O)cc1 (stereo not drawn),0,-,0,0,-
Cc1c(Cl)cccc1NC(=S)NCc1ccc(Cl)cc1,0,-,-,-,-
O=C1c2ccccc2NC(c2ccc(O)cc2)N1/N=C/c1ccc(O)cc1 (stereo not drawn),67,0,0,0,0
COC(=O)CCNC(=O)Cn1cnc2sc3c(c2c1=O)CCCC3,0,-,0,0,-
Cc1nc2sccn2c(=O)c1CCN1CCC(=C(c2ccc(F)cc2)c2ccc(F)cc2)CC1,0,0,0,0,0
COC(=O)c1cc(OC)c(OC)cc1NC(=S)N1CCCC1,88,-,0,0,-
CCC(C)(C)C(=O)Nc1ncc(S(=O)(=O)c2ccc([N+](=O)[O-])cc2)s1,81,0,0,0,0
CN1CCN(Cc2ccc(-c3ccc(Cl)cc3)o2)CC1,94,0,0,0,0
Cc1nnc2sc(SCC(=O)Nc3ccc(Cl)cc3)nn2c1=O,0,-,0,0,-
COc1cccc(N2CCN(C(=S)NCc3ccco3)CC2)c1,0,0,0,0,0
CCCCNC(=S)N=Nc1c(O)[nH]c2ccccc12,0,-,0,0,-
CCN=c1sc2ccccc2n1CC(O)COc1ccccc1 (stereo not drawn),100,0,0,0,0
CCOC(=O)N1CCN(CC(=O)Nc2ccc(OC)cc2)CC1,0,0,0,0,0
CCCCN(C)CCCNC(=O)c1ccc(N2CCCC2=O)cc1,51.3,0,0,0,0
SMILES,Lmaj promast,HCT116 bCat-KO,PMI activator,PMI act satM6P,PTEN del growth
COc1ccc(C(=O)/C=C/c2ccccc2)c(O)c1,75,-,0,0,-
NNC(=O)c1ccc(N2CCCCCC2)c([N+](=O)[O-])c1,0,-,0,0,-
O=C(COC(=O)c1ccc(O)cc1)Nc1ccccc1-c1ccccc1,56.7,0,0,0,0
CN1CCN(CC(O)COc2ccc(Cl)cc2)CC1 (stereo not drawn),86,0,0,0,0
CC(=O)c1ccc(Nc2cc(C)nc3nc(C)nn23)cc1,0,0,0,0,0
Cc1cc(C)n(-c2nc(Nc3ccccc3C(F)(F)F)nc(-n3nc(C)cc3C)n2)n1,100.3,2.9,0,0,3.5
COc1ccc(NC(=O)c2cc(=O)[nH]c(=O)[nH]2)cc1S(=O)(=O)Nc1ccccc1Cl,0,-,0,0,-
CCCC(=O)NC(=S)Nc1cccc(NC(=O)c2ccccc2)c1,0,-,0,0,-
O=C(CSc1nccc(=O)[nH]1)Nc1ccc(F)c([N+](=O)[O-])c1,51,0,0,0,0
O=C(OCc1ccc2c(c1)OCO2)c1cccc(S(=O)(=O)N2CCCCC2)c1,55,0,0,0,0
COc1ccc(O)c(/C=N/NC(=O)c2ccc(OCc3cccc(Br)c3)cc2)c1,97,0,0,0,0
O=C(CCc1nnc(-c2ccccc2)o1)NCC1CCN(C2CCCC2)CC1,0,-,0,0,-
Cc1ccc(-c2nc3ccccc3[nH]2)cc1NC(=O)c1ccc2c(c1)OCO2,0,0,0,0,0
CN1CCN(c2nc(-c3ccccc3)nc(-c3ccccc3)c2C#N)CC1,0,-,0,0,-
COc1ccc(NC(=O)C23CC4CC(C2)CC(n2cnc(Br)n2)(C4)C3)c(C)c1,0,0,0,0,0
CN(C)CCCNS(=O)(=O)c1ccc(Oc2ncc(C(F)(F)F)cc2Cl)cc1,95,0,0,0,0
Cc1cccc(C(CC(=O)NCc2ccco2)c2ccccc2)c1O (stereo not drawn),0,-,0,0,-
Cc1ccc(-n2c(SCC(=O)NCCN3C(=O)CSC3=O)nnc2-c2ccccc2)cc1,62,0,0,0,0
CCOc1ccc(NC(=O)CN2CCN(CC(=O)c3ccc(OC)c(OC)c3)CC2)cc1,0,0,0,0,0
Cc1c(NC(=O)COC(=O)c2cc3c4ccccc4n(C)c3s2)c(=O)n(-c2ccccc2)n1C,96,0,0,0,0
Cc1ccc(Oc2cc(NC(=O)CCCn3nc([N+](=O)[O-])cc3C)cc([N+](=O)[O-])c2)cc1,94.6,0,0,0,0
CCOC(=O)C1(CCOC)CCN(C(C)CCc2ccc(OC)cc2)CC1 (stereo not drawn),91,-,0,0,-
Cc1oc(-c2cccc(Cl)c2)nc1CN1CCCC(C(=O)NCCCN2CCOCC2)C1 (stereo not drawn),101,0,0,0,0
O=C(O)COc1ccc(/C=N/Nc2nc(Nc3ccccc3)nc(N3CCCCC3)n2)cc1,0,-,0,0,-
Cc1cccc(-c2ncc(CN3CCN(CCC(C)C)C(CCO)C3)cn2)c1 (stereo not drawn),73.8,-,0,0,-
CC(C)C(=O)NC(=S)Nc1ccc(S(=O)(=O)N2CCN(C)CC2)cc1,87.3,0,0,0,0
COc1cc(-c2nc3ccccn3c2/N=C/c2ccccc2)ccc1O,0,0,0,0,0
Cc1nc(C)n(CC(O)COc2ccc(C(=O)c3ccccc3)cc2)n1 (stereo not drawn),0,0,0,0,0
O=C(/C=C/c1ccccc1)C1=C(O)C(=O)N(CCO)C1c1ccc2c(c1)OCO2 (stereo not drawn),0,-,0,0,-
O=C(Nc1cc(C(F)(F)F)ccc1N1CCCCC1)c1ccc(Br)o1,0,0,0,0,0
